pIC50: −log10 of the molar value.
Tests used:
[1] = test system: mitochondrial membrane potential (Δψm) in SH-SY5Y cells; test: JC-10 mitochondrial membrane potential assay; format: cell-based, human
[2] = test system: Aβ42 neurotoxicity in SH-SY5Y cells; test: Anti-Aβ42 neurotoxicity assay; format: cell-based, human; conditions: 0.1 μM pretreatment 1 h then 10 μM Aβ42 72 h
p38β kinase = p38β kinase (Homo sapiens, UniProt Q15759); test: ADP-Glo kinase luminescent assay; format: biochemical; conditions: 1 μM TPPU, relative to vehicle control
Sequence of p38β kinase (Q15759 whole entry): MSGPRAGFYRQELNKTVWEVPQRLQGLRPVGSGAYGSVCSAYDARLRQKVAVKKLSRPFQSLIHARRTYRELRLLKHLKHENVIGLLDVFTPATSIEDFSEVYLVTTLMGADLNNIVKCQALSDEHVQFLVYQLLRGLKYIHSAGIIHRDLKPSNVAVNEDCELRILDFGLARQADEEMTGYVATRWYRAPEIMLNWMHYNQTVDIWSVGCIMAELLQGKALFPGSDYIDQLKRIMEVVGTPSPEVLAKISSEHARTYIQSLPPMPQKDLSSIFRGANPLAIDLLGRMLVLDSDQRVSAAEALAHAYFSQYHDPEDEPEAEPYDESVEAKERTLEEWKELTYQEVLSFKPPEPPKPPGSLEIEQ

p38γ kinase = target: T1, p38γ kinase (Homo sapiens, UniProt P53778); test: ADP-Glo kinase luminescent assay; format: biochemical; conditions: 1 μM TPPU, relative to vehicle control
T1 sequence (P53778 1-367): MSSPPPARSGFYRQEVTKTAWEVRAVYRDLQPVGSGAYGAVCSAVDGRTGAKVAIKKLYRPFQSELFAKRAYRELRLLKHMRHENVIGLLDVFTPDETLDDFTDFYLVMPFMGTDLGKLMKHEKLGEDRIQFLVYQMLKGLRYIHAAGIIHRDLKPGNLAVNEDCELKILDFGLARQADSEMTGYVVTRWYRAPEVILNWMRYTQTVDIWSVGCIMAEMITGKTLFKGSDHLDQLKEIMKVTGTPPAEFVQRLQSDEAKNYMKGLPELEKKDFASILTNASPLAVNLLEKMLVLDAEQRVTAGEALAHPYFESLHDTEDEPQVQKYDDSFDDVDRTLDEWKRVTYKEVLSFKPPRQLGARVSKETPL

p38α = test: ADP-Glo kinase luminescent assay; format: biochemical, human; conditions: 1 μM TPPU
In short: (§1)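 Test compound at 1 μM, or 0.2% PEG 400 vehicle. Incubated 1 h at room temperature, then ADP-Glo luminescence read. Staurosporine 1 μM served as reference. Activity expressed relative to vehicle. Duplicates, six independent experiments.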

p38δ = test: ADP-Glo kinase luminescent assay; format: biochemical, human; conditions: 1 μM TPPU
In short: as §1

GSK-3β = GSK-3β (Homo sapiens, UniProt P49841); test: ADP-Glo kinase luminescent assay; format: biochemical; conditions: 1 μM TPPU, in comparison with p38β
Sequence of GSK-3β (P49841 whole entry): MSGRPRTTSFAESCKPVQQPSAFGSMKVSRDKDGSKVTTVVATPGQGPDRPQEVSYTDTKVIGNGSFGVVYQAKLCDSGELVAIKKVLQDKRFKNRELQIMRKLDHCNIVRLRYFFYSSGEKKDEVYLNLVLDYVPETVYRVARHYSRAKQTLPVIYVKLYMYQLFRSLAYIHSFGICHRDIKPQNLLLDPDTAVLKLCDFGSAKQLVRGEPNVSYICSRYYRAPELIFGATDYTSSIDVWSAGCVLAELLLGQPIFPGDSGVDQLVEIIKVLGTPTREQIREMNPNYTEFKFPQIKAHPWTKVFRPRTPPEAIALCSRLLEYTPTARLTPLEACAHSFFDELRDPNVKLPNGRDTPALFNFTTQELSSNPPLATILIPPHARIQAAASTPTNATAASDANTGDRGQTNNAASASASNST

AMPKA2 = test: ADP-Glo kinase luminescent assay; format: biochemical, human; conditions: 1 μM TPPU, in comparison with p38β
In short: as §1

CK1α1 = test: ADP-Glo kinase luminescent assay; format: biochemical, human; conditions: 1 μM TPPU, in comparison with p38β
In short: as §1

sEH in SH-SY5Y cells = test: Cellular sEH activity in SH-SY5Y cells, [3H]-t-DPPO substrate; format: cell-based, human; conditions: 10, 100 and 1000 nM for 24 h
SH-SY5Y cells [3] = test: Cell viability / cytotoxicity MTS assay; format: cell-based, human; conditions: TPPU alone, 72 h
SH-SY5Y cells [4] = test: Neuronal morphology analysis under Aβ42; format: cell-based, human; conditions: 100 nM pretreatment then 10 μM Aβ42, 72 h
[5] = test system: Tau pS396 in SH-SY5Y cells; test: Anti-tau hyperphosphorylation ELISA; format: cell-based, human
[6] = test system: NF-κB (p50, p52, p65, RelB, c-Rel) in SH-SY5Y cells; test: Nuclear NF-κB DNA-binding ELISA; format: cell-based, human
p38α/β = conditions: read-out: IC50 p38α/β; cited from earlier work
sEH = conditions: read-out: IC50 sEH; cited from earlier work

## N#CC(C#N)=NNc1ccc(OC(F)(F)F)cc1 [FCCP, carbonyl cyanide-4-(trifluoromethoxy)phenylhydrazone]
[1]; FCCP 50 μM
  Δψm depolarization (reference ionophore): depolarized Δψm

## epoxyeicosatrienoic acids [EETs, reference compound]
[2]
  neuroprotection (cell viability): effective neuroprotection
[1]; 0.1 μM pretreatment, 10 μM Aβ42 72 h
  loss of Δψm induced by Aβ42: attenuated the loss of Δψm

## CCC(=O)N1CCC(NC(=O)Nc2ccc(OC(F)(F)F)cc2)CC1 [TPPU]
p38β kinase
  remaining kinase activity: 36%
p38γ kinase
  remaining kinase activity: 49%
p38α
  inhibitory effect on kinase activity: not significant
p38δ
  inhibitory effect on kinase activity: not significant
GSK-3β
  inhibition of kinase activity: weakly inhibited
AMPKA2
  inhibition of kinase activity: weakly inhibited
CK1α1
  inhibition of kinase activity: weakly inhibited
sEH in SH-SY5Y cells
  cellular sEH activities: significantly decreased cellular sEH activities in a dose-dependent manner
SH-SY5Y cells [3]
  tolerable and nontoxic dose: ≤ 1000 nM
[2]
  neuroprotection (cell viability): effective neuroprotection
SH-SY5Y cells [4]
  neuronal morphology / Aβ42 toxicity: effectively relieved Aβ42 toxicity
[5]; 0.01, 0.1 and 1 μM pretreatment 1 h then 10 μM Aβ42 72 h, p < 0.0001
  Aβ42-induced tau phosphorylation level at pS396: significantly mitigated
[5]; TPPU 0.01 μM versus SB202190 0.05 μM
  alleviation of tau hyperphosphorylation compared with SB202190: stronger alleviative effect
[6]; 0.05 and 0.1 μM pretreatment 1 h then 5 μM Aβ42 8 h, p < 0.0001
  nuclear translocation of NF-κB subunits: inhibited nuclear translocation of all five subunits

## C[C@@H]1C[C@H]2[C@@H]3CCC4=CC(=O)C=C[C@]4(C)[C@@]3(F)[C@@H](O)C[C@]2(C)[C@@]1(O)C(=O)CO [DEX, dexamethasone, reference compound]
[6]; 0.1 μM DEX pretreatment 1 h then 5 μM Aβ42 8 h
  levels of NF-κB subunits in neuronal nuclei: significantly reduced levels of all five NF-κB subunits

— PMC7028313 (ACS chemical neuroscience, 2019)
